The text below walks through data of ChEMBL document CHEMBL4354869, “pH-Dependent Grafting of Cancer Cells with Antigenic Epitopes Promotes Selective Antibody-Mediated Cytotoxicity” (J Med Chem, 2020).

The source made the active and inactive calls. The rule behind the calls is not given here. Peptide text beside a SMILES is read from it. * marks the point of attachment. Dnp = O=[N+]([O-])c1ccc(*)c([N+](=O)[O-])c1

In data set [1] the test system is MDA-MB-231. Description: Cytotoxicity against human MDA-MB-231 cells assessed as increase in cell lysis at 0.5 to 1 uM incubated for 5 mins at pH 6 to 7.4 followed by compound washout prior to human PBMC addition at 50:1 effector to target ratio measured after 4 hrs by LDH release assay. The following applies: mda-mb-231, pH 6, 4 h. On the technique in general: LDH leaks from cells whose membrane has failed.

The subject of data set [2] is Lipid bilayer. Briefly: Binding affinity to POPC large unilamellar vesicle at 1:300 ratio measured after 30 mins at pH 5 to 7.4 by circular dichroism spectroscopic analysis. In outline: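 Peptide (20 μM stock in 5 mM sodium phosphate pH 8.0; 7 μM final) mixed with POPC LUVs (extruded, 100 nm pores) at 1:300, pH lowered with HCl, 30 min RT. Far-UV CD 260–200 nm in 0.1 cm cuvette, ≥5 scans averaged, liposome spectrum subtracted; expressed as mean residue molar ellipticity.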
A general note: Circular dichroism is widely used to follow secondary structure.

In data set [3] the test system is MDA-MB-231. Description: Cytotoxicity against human MDA-MB-231 cells assessed as increase in cell lysis at 0.5 to 1 uM incubated for 5 mins at pH 6 to 7.4 followed by compound washout prior to human haNK cell addition at 5:1 effector to target ratio measured after 4 hrs by LDH release assay. In kind it is cell-based. The following applies: mda-mb-231, pH 6, 4 h.

Data set [4] deals with MDA-MB-231. Briefly: Induction of antibody dependent cytotoxicity against human MDA-MB-231 cells assessed as cell lysis at 1 uM incubated for 5 mins at pH 6 followed by compound washout prior to anti-DNP antibody addition for 30 mins and subsequent human PBMC addition at 5:1 effector to target ratio measured after 4 hrs by LDH release assay relative to control. Format: functional.

Data set [5] deals with MDA-MB-231. Briefly: Induction of antibody dependent cytotoxicity against human MDA-MB-231 cells assessed as cell lysis at 0.1 uM incubated for 5 mins at pH 6 followed by compound washout prior to anti-DNP antibody addition for 30 mins and subsequent human PBMC addition at 5:1 effector to target ratio measured after 4 hrs by LDH release assay relative to control. Format: functional.

Data set [6] has as its system MDA-MB-231. Description: Cytotoxicity against human MDA-MB-231 cells assessed as increase in cell lysis at 0.5 to 1 uM incubated for 5 mins at pH 6 to 7.4 followed by compound washout prior to anti-FITC polyclonal rabbit antibody addition for 30 mins and subsequent human PBMC addition at 5:1 effector to target ratio measured after 4 hrs by LDH release assay. Format: cell-based. Conditions: mda-mb-231, pH 6, 1 µM.

In the case of `CC[C@H](C)[C@H](NC(=O)[C@@H]1CCCN1C(=O)[C@H](CC(N)=O)NC(=O)[C@H](CCC(N)=O)NC(=O)[C@H](CCC(=O)O)NC(=O)[C@@H](N)CCCCNc1ccc([N+](=O)[O-])cc1[N+](=O)[O-])C(=O)N[C@@H](Cc1ccc(O)cc1)C(=O)N[C@@H](Cc1c[nH]c2ccccc12)C(=O)N[C@@H](C)C(=O)N[C@@H](CCCNC(=N)N)C(=O)N[C@@H](Cc1ccc(O)cc1)C(=O)N[C@@H](C)C(=O)N[C@@H](CC(=O)O)C(=O)N[C@@H](Cc1c[nH]c2ccccc12)C(=O)N[C@@H](CC(C)C)C(=O)N[C@@H](Cc1ccccc1)C(=O)N[C@H](C(=O)N[C@H](C(=O)N1CCC[C@H]1C(=O)N[C@@H](CC(C)C)C(=O)N[C@@H](CC(C)C)C(=O)N[C@@H](CC(C)C)C(=O)N[C@@H](CC(C)C)C(=O)N[C@@H](CCC(=O)O)C(=O)N[C@@H](CC(C)C)C(=O)N[C@@H](C)C(=O)N[C@@H](CC(C)C)C(=O)N[C@@H](CC(C)C)C(=O)N[C@H](C(=O)N[C@@H](CC(=O)O)C(=O)N[C@@H](C)C(=O)N[C@@H](CC(=O)O)C(=O)N[C@@H](CCC(=O)O)C(=O)NCC(=O)N[C@H](C(=O)NCC(N)=O)[C@@H](C)O)C(C)C)[C@@H](C)O)[C@@H](C)O` (H-K(Dnp)EQNPIYWARYADWLFTTPLLLLELALLVDADEGTG-NH2), the Activity result is “Non-Toxic” in data set [1]; “Non-Toxic” in data set [3]; 40% in data set [4]; 20% in data set [5]; “Non-Toxic” in data set [6]. Also, in data set [2], the outcome was Active.
